Most compounds without a hit are left out; they make up all but 1.8% or so of the library.
APJ ag – activates the human apelin receptor APJ; 0.11% of 330,000 active; P35414; activation, % at 20 µM; AID 2520; CHO-K1 APJ PathHunter beta-arrestin, luminescence; 0% DMSO wells, 100% apelin;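 active = activation more than six SD over the plate average, tested at 20 µM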
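Test system: CHO-K1 APJ beta-arrestin complementation cell line. Amount: cell density 1000 per well. Controls: DMSO negative, 10 nM Apelin-13 positive. Signal: luminescent beta-gal fragment complementation, chemiluminescent substrate. Read-out basis: agonist-driven arrestin binding to APJ. Timing: compound stimulation 90 min at 25 °C, detection 60 min.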
APJ antag – APJ receptor antagonism; inhibition, % at 20 µM; CHO-K1 APJ beta-arrestin complementation, luminescence; 0.32% of 330,000 active; P35414;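 active = inhibition above about 40% at 20 µM, limit read from the data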;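 also: cells challenged with 10 nM apelin-13 agonist together with compound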
CCR6 antagonist – blocks CCL20-driven beta-arrestin recruitment at human CCR6 | 0.49% of 340,000 active | CHO-K1 CCR6 PathHunter beta-arrestin, luminescence, CCL20-stimulated | AID 493098 | inhibition, % at 20 µM | P51684;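 active = compounds whose inhibition of the agonist-driven luminescence signal at 20 µM reaches about 50%, limit read from the data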;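 also: cells stimulated with CCL20 at 14 nM final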
Beta2AR agonist – activates human beta-2 adrenergic receptor causing internalization; P07550; Am2.2-beta2AR cells, FAP receptor internalization, flow cytometry; response, % (test concentration not listed); 0.43% of 340,000 active; AID 504454;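 active = response above a set limit, near 3 SD of response in nonfluorescent compounds, cut at about 42% in these data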
Target sequence (P07550 whole entry, looked up): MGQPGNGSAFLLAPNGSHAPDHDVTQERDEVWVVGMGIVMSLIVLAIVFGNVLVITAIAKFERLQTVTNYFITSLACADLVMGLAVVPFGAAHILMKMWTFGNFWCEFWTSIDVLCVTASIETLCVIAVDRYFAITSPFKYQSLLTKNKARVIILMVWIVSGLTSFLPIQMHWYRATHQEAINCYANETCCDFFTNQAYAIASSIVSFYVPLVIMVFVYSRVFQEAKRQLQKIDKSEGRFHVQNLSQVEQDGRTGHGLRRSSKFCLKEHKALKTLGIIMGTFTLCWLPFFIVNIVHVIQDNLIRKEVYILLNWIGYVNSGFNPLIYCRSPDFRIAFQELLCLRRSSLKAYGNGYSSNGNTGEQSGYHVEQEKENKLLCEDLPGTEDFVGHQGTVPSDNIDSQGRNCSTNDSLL
EBI2 block – antagonists of human EBI2 receptor. inhibition, % at 5 µM. AID 651636. 0.81% of 360,000 active. P32249. EBI2 beta-arrestin recruitment, luminescence, 7a,25-OHC stimulated; in the data active = inhibition above about 38%;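 also: enzyme fragment complementation signal reports receptor beta-arrestin coupling in cells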
CXCR6 inh – blocks human CXCR6 beta-arrestin recruitment | O00574 | CHO-K1 PathHunter CXCR6 beta-arrestin, luminescence | inhibition, % at 20 µM | 0.36% of 360,000 active; in the data active = inhibition above about 34%, passing the limit was not always enough;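 also: antagonist mode with CXCL16 agonist at 10 nM final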
Beta2AR ag CP1 – agonists of human beta-2 adrenergic receptor; shares compounds with Beta2AR agonist; Am2.2-beta2AR cells, FAP surface receptor, flow cytometry; hits give low values; percent response (surface receptor), % at 10 µM; 25% of 1,100 active;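 active = surface receptor percent response at or below 58%, roughly 3 SD from nonfluorescent compounds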
FAP fluor counter – fluorescence artifact in beta-2AR agonist FAP counterscreen; shares compounds with Beta2AR agonist; Am2.2 cells, FAP fluorogen flow cytometry; hits give low values; calls only at 10 µM; 1,100 tested, under 10 active; AID 588765;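 active = percent response below a set limit in fluorescence channel 1 and below 50% in channel 8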
Of the large screens only hits and unclear results are named; the others gave an inactive call (follow-up assays come after a bar, where shown).

Cc1onc(-c2ccccc2)c1C(=O)Nc1cccc(S(=O)(=O)N2CCCCC2)c1	none
COCC(=O)OC1CCn2c1nc1c2C(=O)C(C)=C(NC(C)=O)C1=O (centres undefined)	none (no result: APJ ag, APJ antag)
Clc1cccc(-c2nnc(SCc3nc4ccccc4[nH]3)n2Cc2ccco2)c1	Beta2AR agonist 54.5 | Beta2AR ag CP1 56.4 | FAP fluor counter inactive
CC(C)c1nc2oc3c(NCCO)ncnc3c2c2c1COC(C)(C)C2	none | Beta2AR ag CP1 inactive | FAP fluor counter inactive
CCOc1cccc(CN2CCC(Oc3ccc(C(=O)N4CCCC4)cc3)CC2)c1	none | Beta2AR ag CP1 inactive | FAP fluor counter inactive
COc1ccc(C2/C=C\CN(C(=O)c3ccccc3)CC(=O)N2Cc2ccc(F)cc2)cc1 (centres undefined)	none | Beta2AR ag CP1 inactive | FAP fluor counter inactive
O=C(Nc1ccc2oc(-c3ccncc3)nc2c1)c1ccc2c(c1)OCO2	none | Beta2AR ag CP1 inactive | FAP fluor counter inactive
COC(=O)c1ccc(COc2cc(O)c3c(c2)OC(C)(C)CC3=O)cc1	Beta2AR agonist 45.5 | Beta2AR ag CP1 inactive | FAP fluor counter inactive
CCOC(=O)C1CCN(S(=O)(=O)c2ccc3c(c2)N(C(C)=O)CC(C)S3)CC1 (centres undefined)	Beta2AR agonist 50 | Beta2AR ag CP1 inactive | FAP fluor counter inactive
COc1ccc(Cl)c(NC(=O)Cn2nnc(-c3ccccc3N)n2)c1	none | Beta2AR ag CP1 inactive | FAP fluor counter inactive
O=S(=O)(Nc1cccc2ncccc12)c1cccs1	APJ antag 88, CCR6 antagonist 88, Beta2AR agonist 44, EBI2 block 60, CXCR6 inh 79 | Beta2AR ag CP1 inactive | FAP fluor counter inactive
CC1(C(=O)NS(=O)(=O)Cc2ccccc2C(F)(F)F)CCN1C(=O)Cc1ccccc1 (centres undefined)	none (no result: APJ ag, APJ antag, CCR6 antagonist, Beta2AR agonist)
COc1ccc(C(=O)Nc2ccc3oc(-c4cccc(F)c4)nc3c2)cc1OC	none
Cc1cc(Nc2ccccc2)nn1C(=O)c1ccccc1	none
Cc1cccc(C)c1NC(=O)Cn1nnc(-c2ccc(N3CCOCC3)cc2)n1	none | Beta2AR ag CP1 inactive | FAP fluor counter inactive
CCOC1=C2[C@H](c3ccc(CC)cc3)N(S(=O)(=O)c3ccc(C)cc3)C[C@H]2C(C#N)(C#N)C(C#N)(C#N)C1	none (no result: APJ ag, APJ antag, CCR6 antagonist, Beta2AR agonist)
Cc1cc(C(=O)COC(=O)CNS(=O)(=O)c2ccc3ccccc3c2)c(C)n1-c1ccccc1	Beta2AR agonist 46.9 | Beta2AR ag CP1 inactive | FAP fluor counter inactive
COc1ccc(/C=C2\SC(=S)N(Cc3cccnc3)C2=O)cc1C	none
CCOC(=O)c1cc(NC(=O)N(C)C2CCCCC2)c(C)nc1C	Beta2AR agonist 47.8 | Beta2AR ag CP1 inactive | FAP fluor counter inactive
CCOC(=O)CCCCCC(=O)Nc1ccc2c(c1)C(=O)N([C@@H](C)CO)C[C@@H](C)[C@H](CN(C)S(=O)(=O)c1cccs1)OCCCC[C@H](C)O2	none (no result: APJ ag, APJ antag, CCR6 antagonist, Beta2AR agonist)
COc1ccc(C2/C=C\CN(Cc3ccc(N(C)C)cc3)CC(=O)N2Cc2ccc(F)cc2)cc1 (centres undefined)	Beta2AR agonist 97.4 | Beta2AR ag CP1 27.1 | FAP fluor counter inactive
CC1=NN(C(N)=S)C(=O)C1N=Nc1ccccc1 (centres undefined)	none | Beta2AR ag CP1 inactive | FAP fluor counter inactive
Nc1cc(N)nc(SCc2cc([N+](=O)[O-])cc3c2OCOC3)n1	Beta2AR agonist 55 | Beta2AR ag CP1 10.0 | FAP fluor counter inactive
Cc1nc2ccc(Cl)cc2c(-c2ccccc2Cl)c1CC(=O)O	Beta2AR agonist 46 | Beta2AR ag CP1 inactive | FAP fluor counter inactive
COc1ccc(S(=O)(=O)N(Cc2ccco2)Cc2cc3ccccc3[nH]c2=O)cc1	none | Beta2AR ag CP1 inactive | FAP fluor counter inactive
O=C(c1cc2c(=O)n3ccccc3nc2s1)N1CCN(Cc2ccc3c(c2)OCO3)CC1	Beta2AR agonist 74 | Beta2AR ag CP1 24 | FAP fluor counter inactive
O=C(Cn1cc(C(F)(F)F)cc(Cl)c1=O)NCCc1ccc(Cl)cc1Cl	Beta2AR agonist 55 | Beta2AR ag CP1 inactive | FAP fluor counter inactive
C[C@H](CO)N1C[C@H](C)[C@@H](CN(C)Cc2ccncc2)Oc2c(cccc2N(C)C)C1=O	none
COc1ccc(NC(=O)Cn2nnc(-c3ccc(CN4CCOCC4)cc3)n2)c(OC)c1	none | Beta2AR ag CP1 inactive | FAP fluor counter inactive
Oc1ccc(NCc2ccccc2OCc2ccccc2)cc1	none | Beta2AR ag CP1 inactive | FAP fluor counter inactive
CCCCOc1cccc(C(=O)Nc2ccc(NC(=O)c3cccs3)cc2)c1	Beta2AR agonist 79.5 | Beta2AR ag CP1 21.4 | FAP fluor counter inactive
CCOC(=O)c1ccc(NC(=O)Cn2nnc(-c3ccccc3C)n2)cc1	none | Beta2AR ag CP1 inactive | FAP fluor counter inactive
CC1=NN(c2ccc(C(=O)O)cc2)C(=O)/C1=C/c1ccc(-c2ccccc2F)o1	none (no result: CCR6 antagonist)
N#Cc1c(NC(=O)CSc2ncccn2)oc(-c2ccccc2)c1-c1ccccc1	Beta2AR agonist 48.5 | Beta2AR ag CP1 inactive | FAP fluor counter inactive
CCN(CC)c1ccc(C2C3CCCCC3(O)CCN2CC(=O)N2CCCCC2)cc1 (centres undefined)	none
Cc1ccc(CS(=O)(=O)c2nc3c(c(N(C)C)n2)CCCC3)cc1	Beta2AR agonist 73.0 | Beta2AR ag CP1 27.0 | FAP fluor counter inactive
COc1ccc(C(C)=O)cc1COc1ccc(Cl)cc1Cl	Beta2AR agonist 49.7 | Beta2AR ag CP1 56.5 | FAP fluor counter inactive
Cc1c(N2C(=O)/C(=C3/C(=O)N(C)c4ccccc43)SC2=S)c(=O)n(-c2ccccc2)n1C	none
COc1ccc(C(=O)NCCn2ccc3ccccc32)cc1OC	Beta2AR agonist 45.1 | Beta2AR ag CP1 inactive | FAP fluor counter inactive
CC(C)(C)[C@H]1COC(=O)[C@@H](Cc2ccc(F)cc2)CC/C=C/C[C@@H](CC(=O)N[C@@H](CO)Cc2ccccc2)C(=O)N1	none
COc1ccccc1-c1cnc(C(O)c2ccc(Cl)cc2C)[nH]1 (centres undefined)	none (no result: APJ ag, APJ antag, CCR6 antagonist, Beta2AR agonist)
CCC(=O)NC(c1cccs1)c1ccc2cccnc2c1O (centres undefined)	none | Beta2AR ag CP1 inactive | FAP fluor counter inactive
OCCC1CN(CC2CC2)CCN1Cc1ccc(F)c(F)c1 (centres undefined)	none
Cc1ccc(S(=O)(=O)NC(C)(C)CN2CCC(Cc3ccccc3)CC2)cc1	Beta2AR agonist 50 | Beta2AR ag CP1 inactive | FAP fluor counter inactive
CCOc1ccc(NC(=O)c2cc(=O)[nH]c3ccccc23)cc1	none
CCS(=O)(=O)CCn1c([N+](=O)[O-])cnc1C	none | Beta2AR ag CP1 inactive | FAP fluor counter inactive
CCOCCCn1c(=N)c(C(N)=S)cc2c(=O)n3cccc(C)c3nc21	none
COc1ccccc1-c1csc(-n2ncc(C#N)c2N)n1	Beta2AR agonist 84 (no result: CCR6 antagonist) | Beta2AR ag CP1 inactive | FAP fluor counter inactive
